Tests used:
MCF7 [1] = experiment: Cytotoxicity against human multidrug-resistant MCF7 cells after 72 hrs by SRB assay; assay type: functional, cell-based; details: MCF7, 72 h
In short: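 Monolayer cultures kept in RPMI-1640 with 5% FCS, 5% NuSerum IV, 20 mM HEPES, 2 mM L-glutamine at 37 °C, 5% CO2. Cells seeded at 800-1500/well and allowed to attach 15-18 h, then given 10 concentrations spanning 5 logs (DMSO stock diluted in RPMI-1640/10 mM HEPES) for 72 h. Fixed with cold TCA, stained with 0.4% SRB, OD 570 nm. Sigmoid-Emax nonlinear regression fit.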

MCF7 [2] = experiment: Cytotoxicity against human MCF7 cells after 72 hrs by SRB assay; assay type: functional, cell-based; details: MCF7, 72 h

SMILES	IC50 (MCF7 [1]) [nM]	IC50 (MCF7 [2]) [nM]
CC(=O)O[C@@]1([C@@H]2/C(C)=C(/O)C(=O)C3=C(C)[C@@H](OC(=O)[C@H](O)[C@H](CC(C)C)NC(=O)OC(C)(C)C)C[C@@](O)([C@H]2OC(=O)c2ccccc2)C3(C)C)CO[C@@H]1CCO	1640	14
CC(=O)O[C@@]1([C@@H]2/C(C)=C(/OC(=O)OC(C)(C)C)C(=O)C3=C(C)[C@@H](OC(=O)[C@H](O)[C@H](CC(C)C)NC(=O)OC(C)(C)C)C[C@@](O)([C@H]2OC(=O)c2ccccc2)C3(C)C)CO[C@@H]1CCOC(=O)OC(C)(C)C	736	51
CC(=O)OCC[C@H]1OC[C@@]1(OC(C)=O)[C@@H]1/C(C)=C(/OC(C)=O)C(=O)C2=C(C)[C@@H](OC(=O)[C@H](O)[C@H](CC(C)C)NC(=O)OC(C)(C)C)C[C@@](O)([C@H]1OC(=O)c1ccccc1)C2(C)C	956	36
CC(=O)O[C@@]1([C@@H]2/C(C)=C(/OC(=O)[C@@H](O)[C@@H](CC(C)C)NC(=O)OC(C)(C)C)C(=O)C3=C(C)[C@@H](O)C[C@@](O)([C@H]2OC(=O)c2ccccc2)C3(C)C)CO[C@@H]1CCOC(=O)C(C)(C)C	> 3000	> 3000
CC(=O)O[C@@]1([C@@H]2/C(C)=C(/OC(=O)OCc3ccccc3)C(=O)C3=C(C)[C@@H](OC(=O)[C@H](O)[C@H](CC(C)C)NC(=O)OC(C)(C)C)C[C@@](O)([C@H]2OC(=O)c2ccccc2)C3(C)C)CO[C@@H]1CCO	1200	53
CC(=O)O/C1=C(\C)[C@@H]([C@]2(OC(C)=O)CO[C@@H]2CCO)[C@H](OC(=O)c2ccccc2)[C@]2(O)C[C@H](OC(=O)[C@H](O)[C@H](CC(C)C)NC(=O)OC(C)(C)C)C(C)=C(C1=O)C2(C)C	1000	18
CC(=O)O[C@H]1C(=O)[C@@]2(C)[C@H]([C@H](OC(=O)c3ccccc3)[C@]3(O)C[C@H](OC(=O)[C@H](O)[C@@H](NC(=O)c4ccccc4)c4ccccc4)C(C)=C1C3(C)C)[C@]1(OC(C)=O)CO[C@@H]1C[C@@H]2O [PACLITAXEL]	354	
